Data from ChEMBL document CHEMBL4513216, “Probing the Open Global Health Chemical Diversity Library for Multistage-Active Starting Points for Next-Generation Antimalarials” (ACS Infect Dis, 2020).

Test: Toxicity liver stage against HepG2, at 10uM
Format: cell-based
Design: test concentration 10 uM, cell line HepG2-A16-CD81EGFP
Conditions: human, HepG2-A16-CD81EGFP cells; read-out: INHIBITION
In short: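 Uninfected HepG2-A16-CD81EGFP cells, 3 × 10^3 per well, 1536-well, plated on prespotted compound at 10 μM final, parasite-free screening media added to match infected plates; puromycin 10 μM positive, DMSO 0.5% negative; run in parallel with 48 h PbLuc assay at 37 °C, 5% CO2; viability by CellTiter-Glo luminescence, normalized to controls.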

CC(=O)N[C@H](C)c1c(-c2ccc(Cl)cc2)noc1C(=O)O
cytotoxicity at 10 µM: 3.29%

NC(=O)CN1C(=O)CO[C@H]2CN(Cc3ccc(C(F)(F)F)cc3)C[C@H]21
cytotoxicity at 10 µM: 0.523%

O=C(Nc1ccccc1)[C@H]1CN2CCC1C[C@@H]2Cn1cc(CO)nn1 (some centres not stated)
cytotoxicity at 10 µM: -2.42%

CC(=O)N1N=C(c2ccccc2)OC1C(=O)NCCOc1ccccc1 (configuration not stated)
cytotoxicity at 10 µM: -2.86%

CNC(=O)c1cc(-c2ccccc2OC)[nH]n1
cytotoxicity at 10 µM: -2.77%

CCOC(=O)[C@@H]1[C@@H](O)C(=O)N(C)C12CCN(C(=O)OC)CC2
cytotoxicity at 10 µM: 1.97%

COc1cccc(NC(=O)Cn2c(=O)nc(N)c3cc(C)sc32)c1
cytotoxicity at 10 µM: -8.72%

Cn1c(-c2cccs2)nn(CCNS(=O)(=O)c2ccccc2Cl)c1=O
cytotoxicity at 10 µM: -9.48%

Cc1cccc(OC2CCN(C(=O)Cn3ccc4ccccc43)CC2)n1
cytotoxicity at 10 µM: 1.53%

Cc1nsc(C(=O)NCCc2cccs2)n1
cytotoxicity at 10 µM: -2.67%

O=S(=O)(Nc1cnn(C2CCOCC2)c1)c1ccc(Br)cc1
cytotoxicity at 10 µM: 5.05%

CCN(C)C1COC2(CCN(C(=O)c3ccc4[nH]ccc4c3)CC2)C1 (configuration not stated)
cytotoxicity at 10 µM: -5.96%

CCN1C(=O)C(c2ccccc2)CC12CCN(c1ncccn1)CC2 (configuration not stated)
cytotoxicity at 10 µM: 1.11%

COCCC(=O)N1Cc2[nH]nc(COc3cccnc3)c2C1
cytotoxicity at 10 µM: -2.97%

Cc1cncc(C(=O)NCC2COCc3c(C)nnn3C2)c1 (configuration not stated)
cytotoxicity at 10 µM: -2.03%

CC(C)(C)n1ncc2c1NC(=O)CC2c1ccc(C(=O)O)cc1 (configuration not stated)
cytotoxicity at 10 µM: 2.08%

COC(=O)CCc1c(C)nn(-c2nc(C)cc(=O)[nH]2)c1C
cytotoxicity at 10 µM: 9.22%

COc1cccc(S(=O)(=O)NC2CNC(=O)C2)c1 (configuration not stated)
cytotoxicity at 10 µM: -21.7%

O=c1ccc(-c2cccs2)nn1CN1CCN(Cc2ccccc2)CC1
cytotoxicity at 10 µM: -3.73%

COc1ccc(C)cc1S(=O)(=O)NCCC(O)c1ccccc1 (configuration not stated)
cytotoxicity at 10 µM: 0.197%

Cc1nc(C)c(C(=O)N2CCc3nnc(C4CCCCN4C)n3CC2)s1 (configuration not stated)
cytotoxicity at 10 µM: 0.642%

O=C(Cc1ccccc1F)N1CCC[C@@H]1Cn1c(=O)oc2ccccc21
cytotoxicity at 10 µM: 2.69%

O=S(=O)(c1ccccc1)N1CCOC(Cn2ccnc2)C1 (configuration not stated)
cytotoxicity at 10 µM: 7.77%

CC(C)n1nnc(CC(=O)NCC2(c3ccccc3F)CCCC2)n1
cytotoxicity at 10 µM: -0.325%

COc1ccc2c(c1)NC(C1CCN(C(=O)C(C)C)CC1)NS2(=O)=O (configuration not stated)
cytotoxicity at 10 µM: -4.66%

NCc1cccc(-c2cccnc2C(=O)NCCCN2CCOCC2)c1
cytotoxicity at 10 µM: -8.77%

c1cc(-c2cnc(NC3CC3)nc2[C@H]2CCCO2)ccn1
cytotoxicity at 10 µM: 9.83%

O=C(Cn1cccc2cc(-c3ccc(F)cc3)nc1-2)N1CCC(O)CC1
cytotoxicity at 10 µM: -7.74%

CCC(C)C(=O)NCc1ccn(-c2ccc(F)cc2)n1 (configuration not stated)
cytotoxicity at 10 µM: -2.42%

CCC(=O)N(C)Cc1cccc(OC(C)C)c1
cytotoxicity at 10 µM: 12.8%

COc1ccc(Cl)cc1NCC(=O)N(Cc1ccccn1)C1CC1
cytotoxicity at 10 µM: 8.13%

Cc1noc(C(C)N2CCN(CCc3ccncc3)CC2)n1 (configuration not stated)
cytotoxicity at 10 µM: 2.67%

Cc1noc(C)c1C(C)NC(=O)N1CCCN(C(=O)c2ccsc2)CC1 (configuration not stated)
cytotoxicity at 10 µM: -0.77%

CC(Cn1cncn1)NC(=O)N1CC2(CCCC2)c2ccccc21 (configuration not stated)
cytotoxicity at 10 µM: 5.65%

Cc1nc2ccccc2nc1CN1CCc2c(nc(C3CC3)n2C)C1
cytotoxicity at 10 µM: 7.97%

CC(C)CNC(=O)COc1cccc[n+]1[O-]
cytotoxicity at 10 µM: -8.35%

CCN(CCO)C(=O)Nc1ccc(OCCOC)nc1
cytotoxicity at 10 µM: -5.71%

COc1ccccc1CNC(Cn1cncn1)c1ccccc1 (configuration not stated)
cytotoxicity at 10 µM: -6.1%

Cc1ccoc1C(=O)N1CCOC2(CCCC2)C1
cytotoxicity at 10 µM: -4.55%

N#Cc1cn(CCCN2CCc3ccccc32)c(=O)[nH]c1=O
cytotoxicity at 10 µM: 6.48%

CC(C)OCCC(=O)N1CCN(CC(O)c2ccccc2)CC1 (configuration not stated)
cytotoxicity at 10 µM: -8.09%

c1ccc(C(c2ccccc2)N2CCN(CCn3cncn3)CC2)cc1
cytotoxicity at 10 µM: -7.72%

Cc1cnn(C2CN(CC(=O)NCC3(c4ccccc4)CCC3)C2)c1
cytotoxicity at 10 µM: -4.2%

Cc1nn(C)c(N(C)C)c1CNC(C)c1cccnc1 (configuration not stated)
cytotoxicity at 10 µM: -2.8%

COc1ccnc(N2CCN(C(=O)c3csc(C)n3)CC2)n1
cytotoxicity at 10 µM: 0.313%

COc1ccc(OCCNc2cccc(C(=O)N3CCOCC3)c2)cc1
cytotoxicity at 10 µM: 7.08%

Cc1nnc(NC(=O)CN2CCCC2c2noc(C3CC3)n2)s1 (configuration not stated)
cytotoxicity at 10 µM: 5.22%

CN(C)C(=O)C(C)(C)c1ccc2c(c1)OCCO2
cytotoxicity at 10 µM: -1.52%

Cc1nc(CN2CCCN(C(=O)c3ccn(C)c(=O)c3)CC2)cs1
cytotoxicity at 10 µM: -12.7%

Cn1cc(CNC(=O)C2CCCN(Cc3cccc(F)c3)C2)cn1 (configuration not stated)
cytotoxicity at 10 µM: 3.44%

CCOc1ccc(S(=O)(=O)C(C)C(=O)Nc2cc(C)no2)cc1 (configuration not stated)
cytotoxicity at 10 µM: 5.07%

O=C(CCc1nc(C2CC2)no1)c1ccccc1
cytotoxicity at 10 µM: -6.43%

N#Cc1ccc(CN2CCNC(=O)C2c2cccs2)cc1 (configuration not stated)
cytotoxicity at 10 µM: -2.89%

CC(=O)N1CCN(C(C)c2ccc(Br)cc2)CC1 (configuration not stated)
cytotoxicity at 10 µM: -5.63%

CCN(Cc1ccoc1)C(=O)C1CCN(C(=O)OC(C)(C)C)C1 (configuration not stated)
cytotoxicity at 10 µM: -15.5%

O=S(=O)(Cc1ccccc1)NCc1nnc2n1CCC2
cytotoxicity at 10 µM: 16.2%

CC(Cn1cccn1)NC(=O)NCCCN1CCc2ccccc2C1 (configuration not stated)
cytotoxicity at 10 µM: -3.08%

COc1ccc(CNCCn2c(C)nc3ccccc32)cc1O
cytotoxicity at 10 µM: -3.51%

COCC(NC(=O)NCc1cccc(Cl)c1)c1ccco1 (configuration not stated)
cytotoxicity at 10 µM: 6.4%

CCCc1noc(CCC(=O)NC(C)c2nnc3n2CCCCC3)n1 (configuration not stated)
cytotoxicity at 10 µM: 4.05%

Cc1ccn(-c2ccccc2NCc2cccnc2C)n1
cytotoxicity at 10 µM: 1.34%

Cc1nc(CC(=O)N2CCCN(c3ccc(C#N)cc3)CC2)cs1
cytotoxicity at 10 µM: 2.37%

Cc1cnn(C2CCCN(C(=O)c3cc(C)sc3C)C2)c1 (configuration not stated)
cytotoxicity at 10 µM: -1.4%

O=C(C1CCC1)N1CCCC1c1nnc2n1CCCCC2 (configuration not stated)
cytotoxicity at 10 µM: 1.26%

O=C(CCn1ccccc1=O)N1CCCC(COc2ccc(F)cc2)C1 (configuration not stated)
cytotoxicity at 10 µM: -4.19%

CCC[C@H]1CN(c2cncc(C(=O)N3CCCCC3)n2)C[C@@H]1N(C)C
cytotoxicity at 10 µM: -11.2%

CC(=O)NCC(=O)N1CCCC2(CCC(=O)N(CCc3c[nH]cn3)C2)C1 (configuration not stated)
cytotoxicity at 10 µM: 2.77%

CCCN(Cc1nc(-c2ccc(F)c(OC)c2)oc1C)CC1CCCO1 (configuration not stated)
cytotoxicity at 10 µM: -1.03%

COCCN(CC1CCCN(C2Cc3ccccc3C2)C1)C(=O)COC (configuration not stated)
cytotoxicity at 10 µM: -5.98%

O=C1NC(C(=O)NCc2cccnc2Oc2ccccc2F)CO1 (configuration not stated)
cytotoxicity at 10 µM: 8.99%

CCC1CN(Cc2nnc(C(C)C)o2)CCC(=O)N1Cc1ccccc1 (configuration not stated)
cytotoxicity at 10 µM: 3.33%

O=C(c1ccccn1)N1CCc2c(nc(-c3ccncc3)[nH]c2=O)C1
cytotoxicity at 10 µM: 2.99%

CC(C)CNS(=O)(=O)c1ccc(C(=O)N(C)CCc2cn[nH]c2)cc1
cytotoxicity at 10 µM: 4.48%

COCCC(=O)N1CCCC2(CCC(=O)N(CCc3c[nH]cn3)C2)C1 (configuration not stated)
cytotoxicity at 10 µM: -3.76%

CCCN1CC2(CCN(c3cc(C4CC4)ncn3)CC2)CC1C(=O)O (configuration not stated)
cytotoxicity at 10 µM: -9.88%

Cc1ccccc1CN1CCNC(=O)C1CC(=O)NCC1CCCCC1 (configuration not stated)
cytotoxicity at 10 µM: -8.77%

CCn1cc(CNC2CCN(c3cccc(C)c3C)CC2)cn1
cytotoxicity at 10 µM: -9.99%

COc1cccc(CCn2ccnc2-c2cn(C3CCNCC3)nn2)c1
cytotoxicity at 10 µM: -7.23%

CCc1cnc(C)nc1NC(CC)c1ncnn1CC (configuration not stated)
cytotoxicity at 10 µM: -10.2%

Cc1n[nH]c(C)c1CCN(C)C(=O)C(c1cccnc1)N1CCOCC1 (configuration not stated)
cytotoxicity at 10 µM: -0.593%

COc1cc(CN2CCCC23CCN(c2ccccn2)CC3)ccc1F
cytotoxicity at 10 µM: -11.5%

Cn1ncc2c(NCCC34CCCN3CCC4)nc(C3CCCC3)nc21
cytotoxicity at 10 µM: -12.9%

O=C(Nc1cc(F)ccc1OCC1CCCO1)NC1CC1 (configuration not stated)
cytotoxicity at 10 µM: 0.043%

COc1ccc(C(=O)N2CCCC2c2cnn(C)c2)cn1 (configuration not stated)
cytotoxicity at 10 µM: -3.63%

O=C(CS(=O)(=O)Cc1cc(Cl)c2c(c1)OCO2)N1CCCCCC1
cytotoxicity at 10 µM: -2.8%

Cc1nn(C)c(Cl)c1C1CCCN1Cc1nc(-c2ccco2)no1 (configuration not stated)
cytotoxicity at 10 µM: -11.8%

Cc1ccc(C(O)CNC(=O)Nc2cc(C)nn2C)cc1 (configuration not stated)
cytotoxicity at 10 µM: -13.3%

COc1ccc(CNC(=O)CCSCc2csc(C)n2)cn1
cytotoxicity at 10 µM: -21.4%

OC(CN1CCC(c2ccn[nH]2)CC1)c1ccc(F)cc1 (configuration not stated)
cytotoxicity at 10 µM: -28.9%

Cc1nc(CN2CCC(c3ccnn3CCO)CC2)oc1C
cytotoxicity at 10 µM: -15.9%

CC(O)CN1CCN(C(=O)c2ccn(-c3ccccc3Cl)n2)CC1 (configuration not stated)
cytotoxicity at 10 µM: -11.6%

c1ncn(CC2CCCN(Cc3csc(-c4ccsc4)n3)C2)n1 (configuration not stated)
cytotoxicity at 10 µM: -9.86%

Cc1noc(C)c1CN1CCCC(c2noc(C3CC3)n2)C1 (configuration not stated)
cytotoxicity at 10 µM: -12.8%

CC(NC(=O)CCCOc1ccc(F)cc1)c1nnc2n1CCC2 (configuration not stated)
cytotoxicity at 10 µM: -16.1%

Cc1noc(C(C)C)c1C(=O)NCCCN1CCC(C)CC1
cytotoxicity at 10 µM: -15.9%

Cc1cnn(CC2CCCN2CC(=O)Nc2nccs2)c1 (configuration not stated)
cytotoxicity at 10 µM: -4.34%

Cc1ccc(S(C)(=O)=O)cc1C(=O)N1CCCC(n2cncn2)C1 (configuration not stated)
cytotoxicity at 10 µM: -8.21%

Cc1nc(C)n(CC2CCCN2Cc2cn(-c3ccccc3)nn2)n1 (configuration not stated)
cytotoxicity at 10 µM: 3.87%

CCN(CC)C1CCN(C(=O)NCc2nncn2CC)CC1
cytotoxicity at 10 µM: 2.72%

Cc1c(CN2CCc3nc4sccc4c(=O)n3CC2)cnn1C
cytotoxicity at 10 µM: -2.75%

CCN1CCC2(CCN(c3ncccn3)CC2)C1=O
cytotoxicity at 10 µM: 1.26%

O=C(O)c1cc2c(nc1N1CCOCC1)CCN(C1CCOC1)CC2 (configuration not stated)
cytotoxicity at 10 µM: 6.68%

COc1ncccc1CN1CCc2[nH]nc(C(=O)N3CCCC3C)c2C1 (configuration not stated)
cytotoxicity at 10 µM: -4.4%

CN(C)c1ncnc2c1CCN(Cc1nccs1)CC2
cytotoxicity at 10 µM: 6.1%

CCN(C)c1ncnc2c1CCN(C(=O)COC)CC2
cytotoxicity at 10 µM: 1.75%

O=C(c1ccc(F)cc1)N1CC[C@H]2[C@H]1CCN2CC1CC1
cytotoxicity at 10 µM: -1.92%

O=S(=O)(c1cccc(F)c1)N1CC[C@H]2[C@H]1CCN2c1ncccn1
cytotoxicity at 10 µM: -4.35%

O=C(C1CC1)N1CC2(CCNCC2)c2cc(F)ccc21
cytotoxicity at 10 µM: 0.317%

COCC(=O)N1CCCC2(CCN(CCN3CCCC3)CC2)C1
cytotoxicity at 10 µM: 4.71%

CC(C)N1CCC2(CC1)CC(NS(C)(=O)=O)c1ccccc1O2 (configuration not stated)
cytotoxicity at 10 µM: 7.16%

CC(=O)N1CCC2(CCN(Cc3cccc(F)c3)CC2)CC1
cytotoxicity at 10 µM: -5.46%

Cc1ccc(N2CCO[C@H]3CN(Cc4cccnc4)C[C@H]32)nn1
cytotoxicity at 10 µM: -81.3%
